We go through 16 compounds from ChEMBL document CHEMBL1159049, “Novel small molecule bradykinin B1 receptor antagonists. Part 3: hydroxyurea derivatives” (Bioorg Med Chem Lett, 2010).

Data set [1] concerns the target T1, B1 bradykinin receptor (Homo sapiens, UniProt P46663).
T1 sequence (P46663 whole entry): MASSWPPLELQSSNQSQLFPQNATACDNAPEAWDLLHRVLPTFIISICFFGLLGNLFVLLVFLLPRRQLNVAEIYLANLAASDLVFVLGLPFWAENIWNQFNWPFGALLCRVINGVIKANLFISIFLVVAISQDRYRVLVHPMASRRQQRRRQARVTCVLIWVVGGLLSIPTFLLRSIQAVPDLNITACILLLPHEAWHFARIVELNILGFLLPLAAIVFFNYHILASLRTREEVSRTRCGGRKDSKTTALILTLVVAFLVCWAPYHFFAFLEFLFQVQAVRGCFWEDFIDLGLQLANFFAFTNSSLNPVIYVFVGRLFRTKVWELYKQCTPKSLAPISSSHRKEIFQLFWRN
The experiment in a line: Antagonist activity at bradykinin B1 receptor in human IMR90 cells assessed as inhibition of des-Arg-bradykinin-mediated calcium mobilization. The format is functional, cell-based, IMR-90. The conditions noted are these: in the assay text read “des-Arg-kallidin-mediated” for “des-Arg-bradykinin-mediated”. The gist of the method: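 Human lung fibroblast IMR-90 cells pretreated with IL-1 beta; B1 receptor functional activity read as inhibition of DAKD-mediated calcium mobilization (CAM assay). Values are the numerical average of at least two experiments.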
In general terms: A change in cytosolic calcium serves as a functional read-out for many receptors and channels.

The nature of data set [2]: Half life in Wistar rat at 1 mg/kg, iv […]. The format is ADME, organism-based. The conditions noted are these: in vivo. The method in brief: (§1)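 Male Wistar rats dosed at 1 mg/kg iv (group 1) and 1 mg/kg po (group 2). Plasma aliquots precipitated with methanol containing a structural analogue as internal standard, then analyzed by HPLC-MS/MS for time/concentration values. PK parameters (terminal t1/2, CL, F) derived from these profiles.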

A short description of data set [3]: Clearance in Wistar rat at 1 mg/kg, iv […]. The format is ADME, organism-based. The conditions noted are these: in vivo. The method in brief:
as §1

The nature of data set [4]: Oral bioavailability in Wistar rat at 1 mg/kg. The conditions noted are these: in vivo. The format is ADME, organism-based. The method in brief:
as §1

Data set [5] can be described thus: Compound remaining in PBS buffer after 5 days. The format is physicochemical. The conditions noted are these: read-out: Stability. The method in brief:
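Chemical stability: compound incubated in PBS buffer at 50 °C for 5 days; percent remaining determined.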

Data set [6] is described as follows: Apparent permeability from apical to basolateral side of human Caco-2 cell. The format is ADME, cell-based. The gist of the method:
(§2)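 Bidirectional permeability through Caco-2 cell monolayers; Papp measured apical-to-basolateral and basolateral-to-apical, with efflux ratio taken as B–A over A–B.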
For orientation: Passage across Caco-2 layers is used to estimate intestinal permeability.

In data set [7] the test system is Caco-2. As to the kind of experiment: Ratio of permeability from basolateral to apical side to apical to basolateral side in human Caco-2 cells. The format is ADME, cell-based. The method in brief: as §2
Data set [8] in a line: Metabolic stability in rat liver microsomes after 1 hr. The data set is classed as ADME, Microsome. The conditions noted are these: read-out: Stability. The method in brief:
(§3)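 Incubation with human or rat liver microsomes for 1 h; percent parent remaining reported.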
In general terms: Liver microsomes are a subcellular fraction often used to study metabolism.

Data set [9] can be described thus: Metabolic stability in human liver microsomes after 1 hr. The data set is classed as ADME, Microsome. The conditions noted are these: read-out: Stability. The gist of the method:
as §3

Data set [10] has as its system Hepatocyte. The experiment in a line: Cytotoxicity against human hepatocytes. The data set is classed as cell-based. The gist of the method:
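Cell viability in plateable cryopreserved human hepatocytes exposed to a range of concentrations up to 100 µM for 24 h at 37 °C; resazurin substrate, resorufin product detected by fluorimetry.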

The nature of data set [11]: Aqueous Solubility in PBS buffer. The data set is classed as physicochemical.
Data set [12] in a line: Apparent permeability from basolateral to apical side of human Caco-2 cell. The data set is classed as ADME, cell-based. The method in brief:
as §2

For data set [13], the species on record is Homo sapiens. As to the kind of experiment: Protein binding in human plasma. The conditions noted are these: read-out: PPB (converted).

In brackets after ≈: the same amount, converted by molar mass. Some results are limits rather than exact numbers.

Turning to `Cc1nc(-c2c(F)cc(Cl)cc2-c2cnc([C@@H](C)NC(=O)N(C)O)c(F)c2)no1`, in [1], the IC50 (as a rule, the concentration needed to halve the response being measured) was determined as 1.2 nM. The half-life (commonly how long it takes for the measured level to halve) in data set [2] amounted to 12 min. For the same compound, the clearance – broadly, the rate of elimination divided by the concentration – in data set [3] is 58 mL/min/kg. Further, the bioavailability (usually dose-corrected exposure relative to a reference, in per cent) in data set [4] came to 8%.

Consider `Cc1nc(-c2c(F)cc(Cl)cc2-c2cnc(CNC(=O)N(C)O)c(F)c2)no1`, for which the IC50 in [1] was 17 nM.

`Cc1nc(-c2c(F)cccc2-c2cnc([C@@H](C)NC(=O)N(C)O)c(F)c2)no1`: the IC50 in data set [1] came to 31 nM.

Regarding `Cn1nnc(-c2c(F)cc(Cl)cc2-c2cnc(CNC(=O)N(O)C3CCCCC3)c(F)c2)n1`, in data set [1], the IC50 worked out at 3.9 nM.

For the compound `CC(C)N(O)C(=O)NCc1ncc(-c2cc(Cl)cc(F)c2-c2nnn(C)n2)cc1F`, in [1], the IC50 is 1 nM.

For the compound `Cn1nnc(-c2c(F)cc(Cl)cc2-c2cnc(CNC(=O)N(O)C(C)(C)C)c(F)c2)n1`, in data set [1], the IC50 was 1.4 nM.

Regarding `CN(O)C(=O)NCc1ncc(-c2cc(Cl)cc(F)c2-c2nnn(C)n2)cc1F`, the IC50 in data set [1] worked out at 17 nM.

Regarding `Cc1nc(-c2c(F)cc(Cl)cc2-c2cnc([C@@H](C)NC(=O)N(C)O)c(C)c2)no1`, the IC50 in [1] came out at 3.6 nM.

For `Cc1nc(-c2c(F)cc(Cl)cc2-c2ccc(CNC(=O)N(C)O)cc2)no1`, in data set [1], the IC50 is over 100 nM.

As for `Cn1nnc(-c2c(F)cc(Cl)cc2-c2cnc(CNC(=O)NO)c(F)c2)n1`, the IC50 in [1] came out at 59 nM.

Take `Cn1nnc(-c2c(F)cc(Cl)cc2-c2cnc(CNC(=O)N(O)C3CCC(F)(F)CC3)c(F)c2)n1`: in [5], the remaining at 120 h is over 99%. For the same compound, in [6], the Papp A→B (in general, how fast a substance crosses the layer from the apical side) worked out at 24 ×10⁻⁶ cm/s. Also, in [1], the IC50 was 0.19 nM. This compound showed a half-life in data set [2] of 47 min. For the same compound, the Ratio in data set [7] was under 3. Moreover, the clearance in [3] came to 13 mL/min/kg. Further, the remaining at 1 h in [8] was 84%; in data set [9], 61%. The same compound showed a bioavailability in [4] of 78%. The Activity entry in data set [10] is “Non-toxic”. The solubility (in general, the concentration that dissolves in the medium under given conditions) in data set [11] is 39 µM (≈ 20 µg/mL). The Papp B→A – broadly, the apparent permeability from the basolateral to the apical side of a cell layer – in data set [12] worked out at 43 ×10⁻⁶ cm/s. For the same compound, the fraction unbound in data set [13] is 0.013.

As to `Cn1nnc(-c2c(F)cc(Cl)cc2-c2cnc(CNC(=O)N(O)C(CF)CF)c(F)c2)n1`, the IC50 in data set [1] stood at 0.5 nM. Also, the half-life in data set [2] amounted to 80 min. The clearance in data set [3] is 8 mL/min/kg. Besides, the bioavailability in data set [4] is 86%.

For the compound `Cc1nc(-c2c(Cl)cc(Cl)cc2-c2cnc([C@@H](C)NC(=O)N(C)O)c(F)c2)no1`, the IC50 in data set [1] worked out at 2.3 nM.

As for `Cc1nc(-c2c(F)cc(Cl)cc2-c2ccc(CNC(=O)N(C)O)c(F)c2)no1`, the IC50 in [1] stood at 32 nM.

On to `Cn1nnc(-c2c(F)cc(Cl)cc2-c2cnc(CNC(=O)N(O)C3CCCC3)c(F)c2)n1`, for which the IC50 in data set [1] is 0.8 nM.

As to `CCN(O)C(=O)NCc1ncc(-c2cc(Cl)cc(F)c2-c2nnn(C)n2)cc1F`, the IC50 in [1] turned out to be 4.6 nM.
